TRPC4 agonist – TRPC4 (mouse) channel activation | B-score at 10 µM | HEK293 TRPC4beta/mu-opioid, Fluo4 calcium fluorescence; stronger effect = higher value | hit rate 0.49% among 310,000 | Q9QUQ5;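 active = B-score above 5 SD of library B-scores, and initial fluorescence ratio not above library mean plus 5 SD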;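 note: positive B-score marks a calcium rise read as TRPC4 activation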
Target sequence (Q9QUQ5 whole entry, looked up): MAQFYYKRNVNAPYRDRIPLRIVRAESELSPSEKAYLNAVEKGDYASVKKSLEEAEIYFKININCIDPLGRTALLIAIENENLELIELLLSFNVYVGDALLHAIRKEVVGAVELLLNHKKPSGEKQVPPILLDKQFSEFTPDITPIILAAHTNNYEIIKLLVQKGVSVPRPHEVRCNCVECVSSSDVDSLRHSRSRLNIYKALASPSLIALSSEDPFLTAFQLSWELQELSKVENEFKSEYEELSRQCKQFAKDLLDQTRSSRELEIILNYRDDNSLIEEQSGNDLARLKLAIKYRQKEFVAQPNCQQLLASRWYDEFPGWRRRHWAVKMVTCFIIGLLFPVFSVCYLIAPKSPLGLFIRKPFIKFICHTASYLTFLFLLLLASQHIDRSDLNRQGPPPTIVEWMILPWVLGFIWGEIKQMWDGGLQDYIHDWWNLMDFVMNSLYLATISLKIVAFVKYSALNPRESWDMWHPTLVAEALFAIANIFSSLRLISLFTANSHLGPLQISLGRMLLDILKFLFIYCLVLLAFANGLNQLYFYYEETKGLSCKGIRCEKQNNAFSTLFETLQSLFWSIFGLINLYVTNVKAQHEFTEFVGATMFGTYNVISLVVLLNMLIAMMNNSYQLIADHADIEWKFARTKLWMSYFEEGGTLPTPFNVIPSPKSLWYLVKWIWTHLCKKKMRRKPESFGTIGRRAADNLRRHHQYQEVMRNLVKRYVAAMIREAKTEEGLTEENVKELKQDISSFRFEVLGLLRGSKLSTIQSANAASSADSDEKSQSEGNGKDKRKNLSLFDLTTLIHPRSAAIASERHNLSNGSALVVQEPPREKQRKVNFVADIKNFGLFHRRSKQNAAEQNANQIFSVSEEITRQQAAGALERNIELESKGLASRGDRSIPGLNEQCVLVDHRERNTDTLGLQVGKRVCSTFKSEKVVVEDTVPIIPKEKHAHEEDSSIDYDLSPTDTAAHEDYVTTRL
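Assay system: HEK293 cells stably co-expressing mouse TRPC4beta and mu-opioid receptor / Timing: Fluo4 dye loading 45 min at room temperature, 110 s recording / Signal: Fluo4 calcium-sensitive dye fluorescence, kinetic, 1 Hz baseline / Read-out: integrated baseline-normalised fluorescence ratio, converted to per-well B score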
TRPC6 act – activators of mouse TRPC6 channel; B-score at 10 µM; HEK293-TRPC6 membrane potential dye fluorescence; stronger effect = higher value; AID 2550; Q61143; hit rate 0.13% among 310,000;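 active = B-score of the integrated fluorescence ratio above library mean plus 3 SD, and starting fluorescence ratio within library mean plus 5 SD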;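 note: higher score means more depolarization so channel activation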
TRPC4 block – blocks the mouse TRPC4 cation channel; hit rate 0.39% among 300,000; HEK293 TRPC4beta/mu-opioid, DAMGO-evoked Fluo4 calcium flux; stronger effect = lower value; Q9QUQ5; B-score at 10 µM;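 active = B-score over 3 SD under the library average, no early fluorescence shift, positive overall ratio signal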
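Signal: kinetic Fluo4 fluorescence imaging of calcium influx. Material: stable TRPC4beta/mu-opioid receptor HEK293 cells. Probe or stimulus: DAMGO in two steps, submaximal then maximal.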
TRPC4 PAM – TRPC4 (mouse) allosteric potentiation; Q9QUQ5; HEK293 TRPC4beta/mu-opioid, DAMGO EC20, Fluo-4 Ca2+ flux; stronger effect = higher value; B-score at 10 µM; hit rate 0.42% among 310,000; AID 2227;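 active = B-score of calcium response area above 5 SD of library B-scores, with initial fluorescence ratio within 5 SD of library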;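 note: B-score of integrated fluorescence ratio over time as area under calcium response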
TRPC6 inhibitor – blocks the mouse TRPC6 cation channel | B-score at 10 µM | HEK293-TRPC6, membrane potential dye, ACh-evoked depolarization; stronger effect = lower value | Q61143 | hit rate 1.1% among 310,000;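 active = B-score under library mean minus 3 SD, initial fluorescence not abnormally high, positive integrated signal ratio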;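 note: B-score derived from integrated fluorescence ratio over the kinetic read; more negative B-score means stronger inhibition of depolarization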
TRPC4 spec 2 – second check of whether TRPC6 inhibitors also affect mouse TRPC4. AID 2776. inhibition, % at 10 µM. shares compounds with TRPC6 inhibitor. hit rate 42% among 920. HEK293 TRPC4/MOR, membrane potential dye fluorescence; channel activated by saturating DAMGO dose;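 active = compounds whose fluorescence signal differed from control wells by over 3 SD, either direction, in both duplicate plates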
TRPC4 spec – tests whether TRPC6 inhibitors also affect mouse TRPC4; hit rate 61% among 920; HEK293 TRPC4/mu-opioid, membrane potential fluorescence; AID 2777; activity change, negative = inhibition, % at 10 µM; shares compounds with TRPC6 inhibitor;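 active = rise or fall in signal beyond 3 SD of buffer-only wells in both replicate plates, either sign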;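 note: integrated kinetic ratio of fluorescence range over baseline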
HEK293 MPD ctr 2-1 – parental HEK293 nonspecific activity of TRPC6 inhibitors, second screen. parental HEK293 membrane potential dye fluorescence; maximal acetylcholine challenge after compound addition. signal change vs control, % at 10 µM. hit rate 31% among 920. shares compounds with TRPC6 inhibitor;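 active = membrane potential signal moving either way by over 3 SD of the maximum-effect control, in both duplicate plates, meaning non-specific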
HEK293 MPD ctr-1 – checks TRPC6 inhibitor effects in parental HEK293 cells. shares compounds with TRPC6 inhibitor. parental HEK293 membrane potential dye fluorescence. membrane potential signal change, % at 10 µM. hit rate 60% among 920;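 active = membrane potential signal shifting up or down by more than 3 SD of buffer-only wells, on both duplicate plates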
HEK293 MPD ctr-2 – parental HEK293 nonspecific activity of TRPC6 modulators | shares compounds with TRPC6 inhibitor | membrane potential dye fluorescence | membrane potential signal change, % at 10 µM | hit rate 51% among 2,400;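 active = membrane potential signal moves up or down beyond 5 SD from buffer-only wells, on both duplicate plates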
HEK293 MPD ctr 2-2 – second counter-screen for TRPC6 modulators: effect in parental HEK293 cells | shares compounds with TRPC6 inhibitor | membrane potential dye fluorescence; after compound, maximal acetylcholine stimulation | inhibition, % at 10 µM | hit rate 14% among 2,400 | AID 488926;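 active = membrane potential signal drops by more than 5 SD from the mean control signal, in both duplicate plates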;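 note: plate controls were acetylcholine ECmax control wells for no effect and buffer only wells for full effect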
TRPC4/MOR mod – selectivity of TRPC6 modulators against mouse TRPC4. hit rate 69% among 2,400. percent change from control (negative = decrease, positive = increase), % at 10 µM. HEK293 TRPC4/mu-opioid, membrane potential fluorescence. AID 488927. shares compounds with TRPC6 inhibitor;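 active = membrane potential signal moved up or down beyond 5 SD of buffer control wells, in both duplicate plates, actives on both sides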;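 note: plate controls were assay buffer wells for no effect and DAMGO maximal-effect wells for full effect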
TRPC4/MOR inh 2 – second check of whether TRPC6 modulators also affect mouse TRPC4; shares compounds with TRPC6 inhibitor; inhibition, % at 10 µM; HEK293 TRPC4/mu-opioid, membrane potential dye fluorescence; stimulated with maximal-effect DAMGO; hit rate 55% among 2,400;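 active = drop in membrane potential signal beyond 5 SD of the control wells in both duplicate plates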;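 note: TRPC4 counter screen for TRPC6 hits run under conditions tuned for TRPC6 not TRPC4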
TRPC6 block conf – mouse TRPC6 inhibitor confirmation. AID 488960. HEK293-TRPC6, membrane potential dye, ACh-evoked depolarization. shares compounds with TRPC6 inhibitor. inhibition, % at 10 µM. hit rate 43% among 3,300;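 active = fluorescence ratio falls more than 5 SD below the full-stimulation control mean, in both duplicate runs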;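 note: integrated fluorescence ratio of peak minus minimum over baseline after agonist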
TRPC6 act confirm – confirmation of mouse TRPC6 activators; shares compounds with TRPC6 inhibitor; HEK293-TRPC6 membrane potential dye fluorescence, FDSS; activation, % at 10 µM; hit rate 11% among 2,800; AID 488961;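 active = ratio signal rise beyond 5 SD above unstimulated control wells' mean, seen in both duplicate runs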;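 note: plate controls were buffer EC0 wells for no effect and acetylcholine ECmax response for full effect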
Starred values were filed as active, the others as inactive; i = inactive; / = no result shown. Hits are enriched below; roughly 2.3% of the tested compounds scored in any of these assays.

SMILES	TRPC4 agonist	TRPC6 act	TRPC4 block	TRPC4 PAM	TRPC6 inhibitor	HEK293 MPD ctr-2	HEK293 MPD ctr 2-2	TRPC4/MOR mod	TRPC4/MOR inh 2	TRPC6 block conf	TRPC6 act confirm	others
NC(=O)C1(C(N)=O)OC1c1ccccc1 (stereo not given)	i	i	i	i	i	/	/	/	/	/	/
COc1ccc(C(=O)N/C(=C\c2ccccc2)C(=O)NCc2cccnc2)cc1	i	i	i	i	i	/	/	/	/	/	/
COc1cc2c(cc1OC)-c1cc(NCc3ccccn3)nc(=O)n1CC2	i	i	i	i	-5.4*	-196%*	i	-34%*	i	i	i
Cc1cc(F)ccc1S(=O)(=O)N1CCCOC1CNC(=O)C(=O)NC1CCCCC1 (stereo not given)	i	i	i	i	i	/	/	/	/	/	/
COC(=O)CCC(=O)OC1(C)C(=O)C=C2C=C(C3CC3)N(CCc3ccccn3)C=C2C1=O (stereo not given)	i	i	i	i	i	/	/	/	/	/	/
CN1CCN(c2ncnc3sc(-c4ccccc4)cc23)CC1	i	i	i	i	-6.2*	i	i	i	38%*	i	i
Cc1ccc(OCCSc2nc3ccccc3n2CC(=O)O)cc1C	i	i	i	i	i	/	/	/	/	/	/
CCS(=O)(=O)N1CCN(c2ccc([N+](=O)[O-])c(NC(C)c3ccccc3)c2)CC1 (stereo not given)	i	i	i	i	i	/	/	/	/	/	/
O=C(CN1C2=NCCN2c2ccccc21)c1ccc(Br)cc1	i	i	i	i	-5.3*	i	i	i	72%*	38%*	i
C[n+]1c2n(c3ccccc31)N=C(c1ccc(-c3ccccc3)cc1)CS2	i	i	i	i	i	/	/	/	/	/	/
Nc1nc(SCC(=O)N2CCCc3ccccc32)[nH]c(=O)c1-c1ccccc1	i	i	i	i	-6.5*	180%*	i	34%*	i	i	/
Cc1cc(N)c2cc(NC(=O)/C=C/c3ccccc3Cl)ccc2n1	i	i	i	i	-5.5*	i	i	i	i	i	i
Cc1ccnc(SCC(=O)N2CCN(C(c3ccccc3)c3ccccc3)CC2)n1	i	18*	i	i	-11*	118%*	i	20%*	i	62%*	142%*
CC(=O)c1c(C)n(-c2ccccc2)c2ccc(OCC(O)CN3CCOCC3)cc12 (stereo not given)	i	i	i	i	i	/	/	/	/	/	/
Cc1ccccc1Nc1c(-c2cccnc2)nc2ccccn12	i	i	i	i	-5.6*	-132%*	i	-14%*	66%*	i	i
CC(C)NCc1cc(Br)ccc1OCc1ccccc1	i	12*	i	i	-7.2*	403%*	i	96%*	83%*	81%*	116%*
O=C(c1ccc(Cl)cc1)C1CCCN(Cc2cccn2-c2cccnc2)C1 (stereo not given)	i	i	i	i	i	/	/	/	/	/	/
O=[N+]([O-])c1ccc2c(c1)/C(=N\O)c1ccccc1-2	i	i	i	i	i	/	/	/	/	/	/
C/C(=N\NC(=O)c1cc2ccccc2cc1O)c1ccccn1	53*	i	i	i	i	/	/	/	/	/	/
Cc1cc(N2CCN(C)CC2)nc2ccc(NC(=O)CCC(=O)N3CCN(c4ccc([N+](=O)[O-])cc4)CC3)cc12	i	12*	i	i	i	237%*	i	44%*	i	i	84%*
CCN(CC)CCCN(C(=O)c1cccc(C)c1)c1nc(-c2ccc(OC)cc2)cs1	i	i	i	i	-6.1*	i	i	-14%*	86%*	83%*	i
CCN(CC)CCN(C(=O)C1=COCCO1)c1nc2ccc(C)cc2s1	i	i	i	i	i	/	/	/	/	/	/
Cc1ccc(S(=O)(=O)/C(C#N)=C/c2c(N3CCOCC3)nc3c(C)cccn3c2=O)cc1	i	i	i	i	-5.9*	i	i	-10%*	i	i	i
CC(C)N(C)Cc1nnnn1CC(=O)NCCc1cccc(C(F)(F)F)c1	i	i	i	i	i	/	/	/	/	/	/
COc1ccc(CNC(=O)C2=CC(c3ccc(OC)c(OC)c3)=NS(=O)(=O)N2C)cc1	i	i	i	i	i	/	/	/	/	/	/
SMILES	TRPC4 agonist	TRPC6 act	TRPC4 block	TRPC4 PAM	TRPC6 inhibitor	HEK293 MPD ctr-2	HEK293 MPD ctr 2-2	TRPC4/MOR mod	TRPC4/MOR inh 2	TRPC6 block conf	TRPC6 act confirm	others
NC(=O)c1c(NC(=O)C2c3ccccc3Oc3ccccc32)sc2c1CCCCC2	i	i	i	i	-5.1*	i	i	i	i	i	i
Cc1cc(C)c2nc(C)cc(Nc3ccc(C(=O)NCCO)cc3)c2c1	i	i	i	i	-10*	/	/	/	/	56%*	i	TRPC4 spec 2=i;TRPC4 spec=-20%*;HEK293 MPD ctr 2-1=-46%*;HEK293 MPD ctr-1=-308%*
CC(C)CCNC(=O)CCC(=O)NNc1nc2ccccc2c2nc(-c3ccccc3)nn12	i	i	i	23*	i	/	/	/	/	/	/
C=CCn1c(SCC(=O)c2c(C)[nH]c3ccccc23)nnc1-c1ccncc1	i	i	i	i	i	/	/	/	/	/	/
Cc1c(OCC(=O)NCCCN2CCCC2=O)ccc2c3c(c(=O)oc12)CCC3	i	i	i	i	-6.1*	-105%*	i	-19%*	i	i	i
CC(C)(C)NCc1cc(Cl)ccc1OCc1ccccc1F	i	18*	i	i	-8.1*	488%*	i	106%*	84%*	100%*	152%*

Bioassay records: PubChem, Johns Hopkins Ion Channel Center
